This is an account of results in PubChem BioAssay.

Calls of active or inactive are those of the source.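 The calls were made as follows, unless noted: active = visually confirmed hit in the image check and inhibition above 20%; inconclusive = visually confirmed hit but inhibition not above 20%; inactive = no visual hit in the image check.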

Test [1] can be described thus: inhibitors of TNFa-induced NFkB p65 translocation, primary screen, imaging, HUVEC, MLSMR starter and 10KST1 sets (AID 438;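 active = inhibition above 20% together with a positive visual image hit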;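 also: compound added about 3h40 before a 20 min TNFalpha stimulation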;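 as to inhibition: signal is the nuclear over cytoplasmic p65 intensity ratio per well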). The conditions noted are these: HUVEC TNFa-induced p65 nuclear translocation; cell count: measured here: nuclei count (cytotoxicity indicator), at 2.08 µM; inhibition: at 2 µM, stronger effect = higher value, 0% TNFa-plus-vehicle, 100% no-TNFa wells.
Test [2] is described as follows: inhibitors of mutant huntingtin aggregation, primary screen, imaging, exon1htt(103Q)mCFP cells, high-content imaging (AID 483;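 active = visual image review flags a hit and inhibition of aggregation exceeds 20%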;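 also: compound exposure lasted 3 days before fixation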;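 as to nuclei count: percent of the per-plate median nuclei count of sample wells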). The conditions noted are these: exon1htt(103Q)mCFP cell line, aggregate imaging, at 2 µM; inhibition of aggregation: stronger effect = higher value; nuclei count: measured here: cell count, toxicity.
Test [3] in a line: inhibitors of E-selectin induction by TNFa, primary screen, imaging, HUVEC, immunofluorescence, MLSMR starter and 10KST1 sets (AID 487).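 As to inhibition: signal is fraction of cell area covered by stained E-selectin grains.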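 As to nuclei count: 100% = median nuclei count of all wells on the same plate.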 To be noted: HUVEC TNFalpha-induced E-selectin immunofluorescence imaging, at 2 µM; inhibition: stronger effect = higher value; nuclei count: measured here: cell number, toxicity.
In test [4] the target is Voltage-gated potassium channel subunit beta-2 (Rattus norvegicus) (UniProt P62483). Put plainly: KvBeta enzyme negative modulators, primary screen, biochemical, NADPH fluorescence (AID 622;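 active = fluorescence slope higher than the sample average by over 3 SD, cut at about -0.22 in these data, passing the limit was not always enough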;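 also: slope of raw intensity against log time taken from 70 to 1610 s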). To be noted: recombinant KvBeta, 4-cyanobenzaldehyde reduction, at 10 µM, stronger effect = higher value.
The target is the same in test [5]. As to the kind of experiment: KvBeta positive modulators, primary screen, biochemical, NADPH fluorescence (AID 623;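 active = NADPH fluorescence slope more negative than the mean of all samples by about 3 SD, 99.7% confidence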;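 also: fluorescence intensity change per second fitted from 20 to 320 s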). The conditions noted are these: Recombinant KvBeta, NADPH fluorescence decrease slope, 10 min; at 10 µM; stronger effect = lower value.
For test [6], the target named is Muscarinic acetylcholine receptor M4 (Homo sapiens) (UniProt P08173). Put plainly: compounds altering M4/GIRK thallium flux, either direction, primary screen, M4 allosteric agonist project, cell-based, HEK293 M4/GIRK, BTC-AM (AID 625;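 active = fluorescence slope after compound addition differing from the mean of all tested samples at 99.7% confidence, mostly higher but some lower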;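 also: thallium influx through GIRK channels coupled to M4 in HEK293 cells with BTC-AM dye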). To be noted: at 10 µM, actives lie on both sides. The gist of the method: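 System: HEK293 cells with M4 receptor and GIRK channels | Incubation: Cells overnight at 37 °C, BTC-AM loading 1 h, reads 2 min total | Technique: Kinetic BTC-AM fluorescence sampled at 1 Hz, 10 s pre-addition baseline | Measure: Post-addition slope, 15–24 s, of baseline-normalized fluorescence | Control set: Carbachol positive, DMSO negative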

A short description of test [7]: inhibitors of Sendai virus-induced IRF3 signaling, primary screen, TLR/RLR signaling modifier project, cell-based, Sendai virus stimulus, luciferase, 10K MLSCN set (AID 602276;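 active = inhibition at or above 50% at 10 µM; inactive = inhibition below 50%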;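 also: firefly luciferase from ISG56 promoter only with Renilla not read in this screen; 0% = Sendai virus plus DMSO and 100% = medium plus DMSO without virus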). The conditions noted are these: HEK293 RL24 IRF3 luciferase reporter, at 10 µM, stronger effect = higher value. (In general: In a reporter assay the amount or activity of a reporter protein is the signal.)

A short description of test [8]: inhibitors of poly I:C-induced TLR3 signaling, primary screen, cell-based, poly I:C stimulus, luciferase, 10K MLSCN set (AID 602277;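 active = inhibition of the reporter signal at or above 50%; inactive = inhibition below 50%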). To be noted: HEK293-TLR3 RL24 IRF3 luciferase reporter, at 10 µM, stronger effect = higher value.

Muscarinic acetylcholine receptor M4 (Homo sapiens), sequence (P08173 whole entry, looked up): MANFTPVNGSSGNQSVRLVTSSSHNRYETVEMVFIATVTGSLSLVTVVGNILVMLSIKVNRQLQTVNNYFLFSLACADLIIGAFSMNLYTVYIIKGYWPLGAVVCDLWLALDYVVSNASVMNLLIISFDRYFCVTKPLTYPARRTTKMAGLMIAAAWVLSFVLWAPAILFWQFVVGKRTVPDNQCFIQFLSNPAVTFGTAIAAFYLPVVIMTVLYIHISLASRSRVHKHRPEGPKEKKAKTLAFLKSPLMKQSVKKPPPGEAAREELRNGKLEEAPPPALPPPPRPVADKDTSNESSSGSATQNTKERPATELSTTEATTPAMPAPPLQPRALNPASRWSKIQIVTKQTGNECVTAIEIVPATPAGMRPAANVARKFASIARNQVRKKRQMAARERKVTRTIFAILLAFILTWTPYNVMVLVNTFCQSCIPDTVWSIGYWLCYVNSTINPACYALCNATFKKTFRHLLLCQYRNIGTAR
Voltage-gated potassium channel subunit beta-2 (Rattus norvegicus), sequence (P62483 whole entry, looked up): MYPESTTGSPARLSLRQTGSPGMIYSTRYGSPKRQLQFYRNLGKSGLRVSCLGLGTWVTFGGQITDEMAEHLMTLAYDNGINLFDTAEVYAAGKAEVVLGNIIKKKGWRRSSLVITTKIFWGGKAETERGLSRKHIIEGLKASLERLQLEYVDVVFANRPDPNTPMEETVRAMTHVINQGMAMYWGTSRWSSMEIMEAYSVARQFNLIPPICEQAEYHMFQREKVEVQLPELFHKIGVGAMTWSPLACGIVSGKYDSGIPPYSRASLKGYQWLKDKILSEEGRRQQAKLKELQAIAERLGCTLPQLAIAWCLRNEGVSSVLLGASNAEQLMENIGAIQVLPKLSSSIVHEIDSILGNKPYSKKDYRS

The term inhibition denotes the drop in the measured response relative to a control, in per cent. `CN(CC(=O)Nc1ccncc1)S(=O)(=O)c1ccccc1`: the cell count in test [1] is 351. Moreover, the inhibition in test [1] is 4.9% (inactive); in test [3], -141% (inactive); in test [7] it was 14.3% (inactive); in test [8], 2.23% (inactive). The inhibition of aggregation in test [2] was 11.1% (inactive). Moreover, the figures for the nuclei count in test [2] and in test [3] were 108% and 148%, respectively. Moreover, the values for the fluorescence slope in test [4] and in test [6] were -0.432 (inactive) and 0.00615 (inactive), respectively. The NADPH fluorescence slope in test [5] was -7.6e-05 (inactive).

As to `Cc1ccccc1NC(=O)C1CCC(C)(C(=O)O)C1(C)C` (stereo not drawn), the cell count in test [1] was 485. Further, the inhibition in test [1] was 3.5% (inactive); in test [3], -269% (inactive); in test [7], -5.54% (inactive); in test [8], 8.98% (inactive). Moreover, in test [2], the inhibition of aggregation was 1.6% (inactive). For the same compound, the values for the nuclei count in test [2] and in test [3] were 94.4% and 109%, respectively. For the same compound, the fluorescence slope in test [4] is -0.581 (inactive); in test [6], 0.00574 (inactive). For the same compound, the NADPH fluorescence slope in test [5] is 1.1e-05 (inactive).

Turning to `CN1CCN(CCCNC(=O)C2CC(=O)N(C3CCCCC3)C2)CC1` (stereo not drawn), in test [1], the cell count is 259. Moreover, the inhibition in test [1] was -1.7% (inactive); in test [3], 15.5% (inactive); in test [7], 14.4% (inactive); in test [8], 13.7% (inactive). Further, in test [2], the inhibition of aggregation was 2.4% (inactive). The nuclei count in test [2] was 98%; in test [3] it was 89.4%. The fluorescence slope in test [4] is -0.548 (inactive); in test [6], 0.00645 (inactive). In addition, in test [5], the NADPH fluorescence slope is -4.3e-05 (inactive).

`Cc1nc2ccccn2c1/C(O)=C1\C(=O)C(=O)N(CCN2CCOCC2)C1c1cccs1` (stereo not drawn): the cell count in test [1] is 318. The inhibition was 0.2% (inactive) in test [1], -41.3% (inactive) in test [3], -0.701% (inactive) in test [7] and 7.4% (inactive) in test [8]. For the same compound, in test [2], the inhibition of aggregation is 0.3% (inactive). Moreover, the nuclei count in test [2] is 99.6%; in test [3], 116%. For the same compound, the fluorescence slope in test [4] was -0.301 (inactive); in test [6] it was 0.00659 (inactive). Moreover, the NADPH fluorescence slope in test [5] is -1.7e-05 (inactive).

For `CCOc1ccc2c(c1)sc1nc(C(=O)OC)cc(=O)n12`, the cell count in test [1] turned out to be 432. Besides, the inhibition in test [1] is 7.5% (inactive); in test [3], -0.5% (inactive); in test [7], 13.7% (inactive); in test [8], 19.3% (inactive). Also, the inhibition of aggregation in test [2] was -10.2% (inactive). The nuclei count in test [2] was 109%; in test [3], 108%. Also, the fluorescence slope was -0.175 (inactive) in test [4] and 0.00476 (inactive) in test [6]. For the same compound, the NADPH fluorescence slope in test [5] is -1.7e-05 (inactive).

Consider `CCSc1ncc(C#N)c(=O)[nH]1`, for which the cell count in test [1] was found to be 381. In addition, the inhibition in test [1] was 3.5% (inactive); in test [3], -53.9% (inactive); in test [7], 2.6% (inactive); in test [8], 6.42% (inactive). Further, the inhibition of aggregation in test [2] is -21.7% (inactive). Besides, the nuclei count in test [2] was found to be 89.7%; in test [3] it was 102%. In addition, the fluorescence slope in test [4] is -0.517 (inactive); in test [6] it was 0.00385 (inactive). For the same compound, in test [5], the NADPH fluorescence slope was -0.000177 (inactive).

As for `O=C(Nc1cccc(C(=O)N2CCOCC2)c1)c1cccnc1`, the cell count in test [1] was determined as 282. The inhibition in test [1] was -15.4% (inactive); in test [3], -25.3% (inactive); in test [7], -1.23% (inactive); in test [8] it was 0.71% (inactive). The inhibition of aggregation in test [2] was -7.7% (inactive). The nuclei count was 106% in test [2] and 116% in test [3]. Moreover, the fluorescence slope in test [4] was -0.546 (inactive); in test [6], 0.00393 (inactive). For the same compound, in test [5], the NADPH fluorescence slope is -0.000161 (inactive).

Turning to `O=C(C1CCN(S(=O)(=O)c2ccc(-n3cnnn3)cc2)CC1)N1CCN(c2ccccc2)CC1`, in test [1], the cell count is 464. The inhibition in test [1] was 4.2% (inactive); in test [3] it was -101% (inactive); in test [7] it was 18.7% (inactive); in test [8] it was 18.2% (inactive). The inhibition of aggregation in test [2] is 3.7% (inactive). The figures for the nuclei count in test [2] and in test [3] were 76.8% and 120%, respectively. In addition, the fluorescence slope in test [4] was -0.569 (inactive); in test [6], 0.00595 (inactive). Besides, the NADPH fluorescence slope in test [5] is -4.3e-05 (inactive).

As for `O=C(CN1C(=O)C2CC=C(Cl)CC2C1=O)Nc1ccc(C(=O)O)cc1` (stereo not drawn), the cell count in test [1] came to 442. Moreover, the inhibition in test [1] is 3.4% (inactive); in test [3], -205% (inactive); in test [7] it was 19.2% (inactive); in test [8], 20.6% (inactive). Besides, the inhibition of aggregation in test [2] was 10.1% (inactive). Also, the nuclei count in test [2] was found to be 110%; in test [3], 122%. In addition, the fluorescence slope in test [4] is -0.569 (inactive); in test [6], 0.00409 (inactive). Besides, in test [5], the NADPH fluorescence slope is -7.9e-05 (inactive).

As to `COC(=O)c1ccc(CN(c2ccccc2OC)S(=O)(=O)c2cccs2)o1`, the cell count in test [1] is 666. Besides, the inhibition in test [1] is 8.1% (inactive); in test [3] it was 44.1% (inactive); in test [7], 3.68% (inactive); in test [8], 7.96% (inactive). In test [2], the inhibition of aggregation was -4.4% (inactive). In addition, the nuclei count was determined as 113% in test [2] and 98.6% in test [3]. Besides, the fluorescence slope is -0.534 (inactive) in test [4] and 0.00695 (inactive) in test [6]. In addition, the NADPH fluorescence slope in test [5] was -5.7e-05 (inactive).

As to `Cc1ccc(Cn2nnc3c(=O)n(CC(=O)NCC4CCCO4)cnc32)cc1` (stereo not drawn), the cell count in test [1] stood at 792. The inhibition in test [1] was -13.6% (inactive); in test [3], -51.5% (inactive); in test [7] it was 9.27% (inactive); in test [8], 18.9% (inactive). In addition, the inhibition of aggregation in test [2] is -20.8% (inactive). Further, the figures for the nuclei count in test [2] and in test [3] were 102% and 98.4%, respectively. The values for the fluorescence slope in test [4] and in test [6] were -0.459 (inactive) and 0.00672 (inactive), respectively. Moreover, the NADPH fluorescence slope in test [5] was -4.1e-05 (inactive).

Take `CCCS(=O)(=O)N1CCN(C(=O)CCC2CCCC2)CC1`: the cell count in test [1] came to 222. The inhibition in test [1] was 8.5% (inactive); in test [3], -18.1% (inactive); in test [7] it was 10.9% (inactive); in test [8], 17.4% (inactive). Further, the inhibition of aggregation in test [2] was 15.8% (inactive). For the same compound, the nuclei count in test [2] is 77.9%; in test [3] it was 148%. Also, the fluorescence slope is -0.435 (inactive) in test [4] and 0.00496 (inactive) in test [6]. The NADPH fluorescence slope in test [5] was -3.3e-05 (inactive).

`C=CCNC(=O)CSc1ccc(Cl)cc1`: the cell count in test [1] was 339. The inhibition in test [1] is 7.4% (inactive); in test [3], -99.8% (inactive); in test [7] it was 5.55% (inactive); in test [8] it was -3.36% (inactive). Further, the inhibition of aggregation in test [2] is -7.8% (inactive). Moreover, the nuclei count in test [2] was found to be 96%; in test [3], 101%. Moreover, the fluorescence slope in test [4] is -0.448 (inactive); in test [6], 0.00478 (inactive). For the same compound, the NADPH fluorescence slope in test [5] was -0.000358 (inactive).
